Usually pIC50 stands for the negative decadic logarithm of the IC50, by convention in mol/L. A high value points to a low IC50.

Data on three molecules can be found in ChEMBL document CHEMBL1142957, “Total structure and inhibition of tumor cell proliferation of laxaphycins” (J Med Chem, 2007).

The subject of assay [1] is CCRF-CEM. The experiment in a line: Ratio of IC50 for teniposide-resistant CEM/VM1 cells over IC50 for drug-sensitive CCRF-CEM cells. The class given is functional, Homo sapiens.
The test system of assay [2] is CCRF-CEM. The assay can be described thus: Ratio of IC50 for vinblastine-resistant CEM/VLB100 cells over IC50 for drug-sensitive CCRF-CEM cells. The assay is classed as functional, Homo sapiens.
In assay [3] the test system is CCRF-CEM. The experiment in a line: Cytotoxicity against drug-sensitive CCRF-CEM cells after 72 hrs. The assay is classed as cell-based. The conditions noted are these: Homo sapiens. An outline of the steps: (§1)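 Leukemic lymphoblasts (parent CCRF-CEM, Pgp-overexpressing CEM/VLB100, topo II-altered CEM/VM-1) grown in RPMI 1640 with 10% FCS and antibiotics, 37 °C, 5% CO2. Serial dilutions in medium added to 2 × 10⁵ cells/mL for 3 days, medium not renewed. Survivors counted on a Coulter counter. Triplicate, averaged.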

Assay [4] is described as follows: Cytotoxicity against teniposide-resistant CEM/VM1 cells after 72 hrs. The class given is cell-based. As to conditions: Homo sapiens, CEM-VM1, 72 h. An outline of the steps:
as §1

Assay [5] can be described thus: Cytotoxicity against vinblastine-resistant CEM/VLB100 cells after 72 hrs. The assay is classed as cell-based. As to conditions: Homo sapiens, CEM/VLB100, 72 h. An outline of the steps: as §1
The test system of assay [6] is CCRF-CEM. The assay can be described thus: Antiproliferative activity against CCRF-CEM cells at 20 uM after 72 hrs. The assay is classed as functional, cell-based. As to conditions: Homo sapiens. In a few lines: as §1
The test system of the next assay is DLD-1. The experiment in a line: Antiproliferative activity against human DLD1 cells at 5 uM after 48 hrs by RRT assay. The assay is classed as functional, cell-based. In a few lines:
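Adherent lines in supplemented Glutamax MEM, 37 °C, 5% CO2. Seeded 5 × 10³ cells/well, adhered 16 h, then treated 48 h continuously, alone or in combination, in 0.5% DMSO (solvent control). Resazurin 25 µg/mL in MEM added, 1 h at 37 °C, fluorescence 530/590 nm. Survival = % of control after blank subtraction; IC50 from concentration–survival curve. Two independent assays in triplicate.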

pIC50: −log10 of the molar value. Activity calls are given as the source filed them. No cut-off for these calls is given here. Bounds are passed on as bounds.

Take `CC[C@]1(O)C[C@@H]2CN(CCc3c([nH]c4ccccc34)[C@@](C(=O)OC)(c3cc4c(cc3OC)N(C)[C@H]3[C@@](O)(C(=O)OC)[C@H](OC(C)=O)[C@]5(CC)C=CCN6CC[C@]43[C@@H]65)C2)C1` [VINBLASTINE]: the “Ratio IC50” value in the assay on CCRF-CEM [1] is 2; in the assay on CCRF-CEM [2], 89. The negative-log IC50 (pIC50) in the assay on CCRF-CEM [3] is 8.40; in assay [4] it was 8.10; in assay [5] it was 6.45.

`C/C=C1/NC(=O)[C@H](CCO)NC(=O)C[C@@H](CCCCC)NC(=O)CNC(=O)[C@H](CC(C)C)NC(=O)[C@@H]([C@@H](C)CC)NC(=O)[C@H]([C@@H](C)CC)NC(=O)[C@@H](CC(C)C)NC(=O)[C@@H](Cc2ccccc2)NC(=O)[C@H](CCO)NC(=O)[C@@H]2C[C@@H](O)CN2C1=O` [LAXAPHYCIN A]: the result with CCRF-CEM [6] and in the assay with DLD-1 was inactive. Besides, the pIC50 (in the assay on CCRF-CEM [3]; in assay [4]; in assay [5]) was less than 4.70 in each case.

For the molecule `CCCCCCC[C@@H]1CC(=O)N[C@@H](C(C)C)C(=O)N[C@H]([C@@H](O)C(C)C)C(=O)N[C@@H](C)C(=O)N[C@H](CC(C)C)C(=O)N[C@@H](CCC(N)=O)C(=O)N(C)[C@@H]([C@@H](C)CC)C(=O)N[C@H]([C@@H](O)C(N)=O)C(=O)N[C@@H]([C@@H](C)O)C(=O)N2CCC[C@H]2C(=O)N[C@H](CC(C)C)C(=O)N[C@@H]([C@@H](C)O)C(=O)N1` [LAXAPHYCIN B2], the “Ratio IC50” value in the assay with CCRF-CEM [1] is on record as 1; in the assay on CCRF-CEM [2], 0.8. Moreover, the negative logarithm of the IC50 (pIC50) is 5.38 in the assay with CCRF-CEM [3], 5.38 in assay [4] and 5.48 in assay [5].
